Test results: ChEMBL document CHEMBL1165965, “Synthesis and structure-activity relationships of 1,2,3,4-tetrahydropyrido[2,3-b]pyrazines as potent and selective inhibitors of the anaplastic lymphoma kinase” (Bioorg Med Chem, 2010)

Tests used:
[1] = target: Ribosomal protein S6 kinase alpha-6 (Homo sapiens) (UniProt Q9UK32); experiment: Inhibition of RPS6KA6 N-terminal domain1 at 1 uM
[2] = target: T1, Serine/threonine-protein kinase RIO3 (Homo sapiens) (UniProt O14730); experiment: Inhibition of RIOK3 at 1 uM
T1 sequence (whole entry): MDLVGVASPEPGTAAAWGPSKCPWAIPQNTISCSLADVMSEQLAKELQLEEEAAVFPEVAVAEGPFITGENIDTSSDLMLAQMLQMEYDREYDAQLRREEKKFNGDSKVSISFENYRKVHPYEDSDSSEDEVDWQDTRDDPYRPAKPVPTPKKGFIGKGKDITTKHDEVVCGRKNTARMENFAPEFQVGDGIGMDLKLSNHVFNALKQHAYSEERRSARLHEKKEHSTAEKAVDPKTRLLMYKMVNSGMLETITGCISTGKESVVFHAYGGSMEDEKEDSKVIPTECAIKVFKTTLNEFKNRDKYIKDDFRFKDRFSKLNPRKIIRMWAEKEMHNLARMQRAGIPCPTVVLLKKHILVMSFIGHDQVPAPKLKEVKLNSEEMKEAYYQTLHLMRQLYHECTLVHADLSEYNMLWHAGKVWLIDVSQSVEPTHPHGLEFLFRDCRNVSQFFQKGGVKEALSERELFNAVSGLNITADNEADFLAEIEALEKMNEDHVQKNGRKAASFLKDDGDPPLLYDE

[3] = target: Cyclin-dependent kinase 5 (Homo sapiens) (UniProt Q00535); experiment: Inhibition of CDK5 at 1 uM
Chain of Cyclin-dependent kinase 5 (Homo sapiens) (Q00535 whole entry, looked up): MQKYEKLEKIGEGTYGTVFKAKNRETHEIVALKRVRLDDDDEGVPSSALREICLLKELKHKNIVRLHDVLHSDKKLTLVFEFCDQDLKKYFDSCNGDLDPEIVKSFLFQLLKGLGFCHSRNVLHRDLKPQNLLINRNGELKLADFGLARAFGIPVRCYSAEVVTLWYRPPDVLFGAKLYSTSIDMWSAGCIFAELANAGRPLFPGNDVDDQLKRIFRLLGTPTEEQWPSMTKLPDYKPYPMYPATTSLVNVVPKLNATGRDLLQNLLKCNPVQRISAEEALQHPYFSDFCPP
How it was run: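 Ambit KINOMEscan screen at a single concentration across a 250–400 kinase panel, recorded as percent inhibition. Selectivity was expressed as S(90), the fraction of kinases inhibited >90%.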

[4] = target: T2, Protein kinase C epsilon type (Homo sapiens) (UniProt Q02156); experiment: Inhibition of PRKCE at 1 uM
T2 sequence (whole entry): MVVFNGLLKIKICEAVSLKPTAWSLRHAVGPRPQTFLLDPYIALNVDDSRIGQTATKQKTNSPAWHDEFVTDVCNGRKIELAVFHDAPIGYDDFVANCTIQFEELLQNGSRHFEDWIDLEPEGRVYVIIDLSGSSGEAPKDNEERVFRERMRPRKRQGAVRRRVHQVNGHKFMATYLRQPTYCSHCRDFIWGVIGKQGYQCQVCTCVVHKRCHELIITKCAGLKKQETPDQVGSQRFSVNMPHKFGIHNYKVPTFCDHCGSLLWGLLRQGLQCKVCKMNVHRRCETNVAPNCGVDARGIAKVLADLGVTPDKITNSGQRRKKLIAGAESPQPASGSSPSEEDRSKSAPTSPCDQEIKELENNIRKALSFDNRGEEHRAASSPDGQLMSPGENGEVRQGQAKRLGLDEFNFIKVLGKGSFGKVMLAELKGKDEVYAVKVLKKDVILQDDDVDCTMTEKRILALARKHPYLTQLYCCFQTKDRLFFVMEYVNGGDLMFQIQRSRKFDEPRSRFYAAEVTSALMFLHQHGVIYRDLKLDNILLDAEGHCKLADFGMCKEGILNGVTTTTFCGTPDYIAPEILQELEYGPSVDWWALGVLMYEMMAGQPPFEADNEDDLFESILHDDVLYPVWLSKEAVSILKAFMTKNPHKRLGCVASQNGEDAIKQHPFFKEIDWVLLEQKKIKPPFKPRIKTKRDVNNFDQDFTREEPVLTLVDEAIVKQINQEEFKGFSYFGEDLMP

[5] = target: Dual specificity tyrosine-phosphorylation-regulated kinase 1B (Homo sapiens) (UniProt Q9Y463); experiment: Inhibition of DYRK1B at 1 uM
Chain of Dual specificity tyrosine-phosphorylation-regulated kinase 1B (Homo sapiens) (Q9Y463 whole entry, looked up, the tested form may be a part): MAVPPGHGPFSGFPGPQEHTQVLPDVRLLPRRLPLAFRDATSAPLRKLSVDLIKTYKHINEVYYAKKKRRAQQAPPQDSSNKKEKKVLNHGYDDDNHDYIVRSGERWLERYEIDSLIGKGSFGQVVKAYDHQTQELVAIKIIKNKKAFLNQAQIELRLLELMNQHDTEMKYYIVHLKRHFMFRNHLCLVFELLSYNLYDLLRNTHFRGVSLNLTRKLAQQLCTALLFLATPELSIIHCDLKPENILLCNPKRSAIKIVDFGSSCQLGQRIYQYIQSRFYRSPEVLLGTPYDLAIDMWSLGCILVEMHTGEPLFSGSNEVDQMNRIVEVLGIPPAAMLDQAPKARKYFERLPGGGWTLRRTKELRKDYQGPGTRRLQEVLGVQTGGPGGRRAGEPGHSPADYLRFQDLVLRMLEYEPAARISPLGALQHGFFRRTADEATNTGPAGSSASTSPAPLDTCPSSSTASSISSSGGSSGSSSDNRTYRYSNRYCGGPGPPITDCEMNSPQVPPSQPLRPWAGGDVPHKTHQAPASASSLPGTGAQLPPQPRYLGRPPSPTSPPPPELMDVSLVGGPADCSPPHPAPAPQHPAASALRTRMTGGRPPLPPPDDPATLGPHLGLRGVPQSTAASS

[6] = target: T3, Discoidin domain-containing receptor 2 (Homo sapiens) (UniProt Q16832); experiment: Inhibition of DDR2 at 1 uM
T3 sequence (whole entry): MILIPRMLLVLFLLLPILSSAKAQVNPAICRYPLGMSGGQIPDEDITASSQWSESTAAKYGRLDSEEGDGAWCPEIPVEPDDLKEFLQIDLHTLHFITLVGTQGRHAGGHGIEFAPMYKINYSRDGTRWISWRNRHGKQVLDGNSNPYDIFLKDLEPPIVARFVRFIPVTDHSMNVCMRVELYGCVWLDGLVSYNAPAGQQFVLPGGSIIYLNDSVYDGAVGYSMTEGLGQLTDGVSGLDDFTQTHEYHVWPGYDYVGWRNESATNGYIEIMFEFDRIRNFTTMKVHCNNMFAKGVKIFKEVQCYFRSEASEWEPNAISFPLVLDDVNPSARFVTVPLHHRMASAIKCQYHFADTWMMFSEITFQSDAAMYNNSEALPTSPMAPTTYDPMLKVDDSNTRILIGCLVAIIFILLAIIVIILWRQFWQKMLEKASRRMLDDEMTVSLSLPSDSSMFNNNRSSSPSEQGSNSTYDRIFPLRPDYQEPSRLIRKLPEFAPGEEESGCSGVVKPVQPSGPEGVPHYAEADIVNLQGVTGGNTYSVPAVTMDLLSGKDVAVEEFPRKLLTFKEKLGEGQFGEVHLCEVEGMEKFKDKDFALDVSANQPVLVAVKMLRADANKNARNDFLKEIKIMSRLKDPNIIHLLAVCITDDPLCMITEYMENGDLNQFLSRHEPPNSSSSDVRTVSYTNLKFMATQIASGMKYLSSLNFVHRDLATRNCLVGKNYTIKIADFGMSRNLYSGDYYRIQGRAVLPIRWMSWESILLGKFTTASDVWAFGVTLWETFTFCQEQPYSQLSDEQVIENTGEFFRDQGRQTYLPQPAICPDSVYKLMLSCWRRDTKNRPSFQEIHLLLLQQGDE

Measured: inhibition

Chain of Ribosomal protein S6 kinase alpha-6 (Homo sapiens) (Q9UK32 whole entry, the tested form may be a part): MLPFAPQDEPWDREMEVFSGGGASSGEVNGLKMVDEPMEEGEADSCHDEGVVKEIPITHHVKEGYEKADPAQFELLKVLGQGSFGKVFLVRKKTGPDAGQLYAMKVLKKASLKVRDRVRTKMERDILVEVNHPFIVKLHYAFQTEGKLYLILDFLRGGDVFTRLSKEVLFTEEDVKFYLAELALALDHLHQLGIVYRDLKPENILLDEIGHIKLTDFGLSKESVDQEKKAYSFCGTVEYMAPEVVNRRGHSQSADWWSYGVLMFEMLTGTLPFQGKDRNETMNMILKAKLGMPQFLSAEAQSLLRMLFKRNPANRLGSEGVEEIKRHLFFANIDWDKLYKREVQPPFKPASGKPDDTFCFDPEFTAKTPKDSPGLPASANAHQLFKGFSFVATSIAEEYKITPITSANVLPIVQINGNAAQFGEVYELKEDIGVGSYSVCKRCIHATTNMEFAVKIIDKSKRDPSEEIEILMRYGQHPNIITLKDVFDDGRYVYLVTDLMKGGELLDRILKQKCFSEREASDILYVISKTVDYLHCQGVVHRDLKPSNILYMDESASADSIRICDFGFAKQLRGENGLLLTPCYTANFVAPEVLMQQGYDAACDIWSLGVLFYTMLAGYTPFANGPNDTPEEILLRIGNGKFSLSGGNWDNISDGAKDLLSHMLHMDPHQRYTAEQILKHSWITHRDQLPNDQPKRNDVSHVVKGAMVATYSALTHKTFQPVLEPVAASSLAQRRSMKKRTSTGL

CN1CCN(c2ccc(-c3cnc4c(c3)N(Cc3cc(F)ccc3F)CCN4)cn2)CC1
< 50%: all assays above

CC(=O)N1CCN(c2cc(-c3cnc4c(c3)N(Cc3cc(Cl)ccc3C(F)(F)F)CCN4)ccn2)CC1
< 50%: all assays above

CN1CCN(c2ccc(-c3cnc4c(c3)N(Cc3c(F)ccc(F)c3Cl)CCN4)cn2)CC1
< 50%: all assays above

FC(F)(F)c1ccc(Cl)cc1CN1CCNc2ncc(-c3ccnc(N4CCNCC4)c3)cc21
< 50%: all assays above

CN1CCN(c2ccc(-c3cnc4c(c3)N(Cc3cc(Cl)ccc3Cl)CCN4)cn2)CC1
< 50%: all assays above

O=C(c1ccc(-c2cnc3c(c2)N(Cc2cc(Cl)ccc2C(F)(F)F)CCN3)cc1)N1CCC(N2CCCC2)CC1
< 50%: [1] | [2] | [3] | [6]

O=C(O)c1ccc(-c2cnc3c(c2)N(Cc2cc(Cl)ccc2C(F)(F)F)CCN3)cc1
< 50%: [1] | [2] | [3]

CN1CCN(c2ccc(-c3cnc4c(c3)N(Cc3cc(Cl)ccc3C(F)(F)F)CCN4)cn2)CC1
< 50%: all assays above

O=C(c1ccc(-c2cnc3c(c2)N(Cc2cc(Cl)ccc2C(F)(F)F)CCN3)cc1)N1CCCCC1
< 50%: [1] | [2] | [3]

COC1CCN(C(=O)c2ccc(-c3cnc4c(c3)N(Cc3cc(Cl)ccc3C(F)(F)F)CCN4)cc2)CC1
< 50%: [1] | [2] | [3] | [6]
